# Assay results taken from PubChem BioAssay AID504425 (Johns Hopkins Ion Channel Center, 2011).
# Calls of active or inactive are those of the source.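 The calls were made as follows: active = compound that lowers Cav3.3 T-type calcium current at some tested dose and yields a usable dose response curve; inactive = the rest.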
# Target: Voltage-dependent T-type calcium channel subunit alpha-1I (Homo sapiens) (UniProt Q9P0X4)
# Test: Cav3.3 T-type channel current inhibition, dose response, selectivity assay for Cav3.2 inhibitor project, automated patch clamp, HEK293 cells (AID 504425)
# Conditions: HEK293 Cav3.3, automated patch clamp current; for current change, negative = inhibition: at 30 µM (top of the series)
# Method in brief: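 Material: Cav3.3-expressing stable HEK293 cell line; Probe or stimulus: voltage step, -100 mV to -30 mV, 1 s; Times: 3 min compound exposure between pre- and post-compound recordings; Detection: automated perforated patch clamp current recording.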
# Sequence of Voltage-dependent T-type calcium channel subunit alpha-1I (Homo sapiens) (Q9P0X4 whole entry, looked up): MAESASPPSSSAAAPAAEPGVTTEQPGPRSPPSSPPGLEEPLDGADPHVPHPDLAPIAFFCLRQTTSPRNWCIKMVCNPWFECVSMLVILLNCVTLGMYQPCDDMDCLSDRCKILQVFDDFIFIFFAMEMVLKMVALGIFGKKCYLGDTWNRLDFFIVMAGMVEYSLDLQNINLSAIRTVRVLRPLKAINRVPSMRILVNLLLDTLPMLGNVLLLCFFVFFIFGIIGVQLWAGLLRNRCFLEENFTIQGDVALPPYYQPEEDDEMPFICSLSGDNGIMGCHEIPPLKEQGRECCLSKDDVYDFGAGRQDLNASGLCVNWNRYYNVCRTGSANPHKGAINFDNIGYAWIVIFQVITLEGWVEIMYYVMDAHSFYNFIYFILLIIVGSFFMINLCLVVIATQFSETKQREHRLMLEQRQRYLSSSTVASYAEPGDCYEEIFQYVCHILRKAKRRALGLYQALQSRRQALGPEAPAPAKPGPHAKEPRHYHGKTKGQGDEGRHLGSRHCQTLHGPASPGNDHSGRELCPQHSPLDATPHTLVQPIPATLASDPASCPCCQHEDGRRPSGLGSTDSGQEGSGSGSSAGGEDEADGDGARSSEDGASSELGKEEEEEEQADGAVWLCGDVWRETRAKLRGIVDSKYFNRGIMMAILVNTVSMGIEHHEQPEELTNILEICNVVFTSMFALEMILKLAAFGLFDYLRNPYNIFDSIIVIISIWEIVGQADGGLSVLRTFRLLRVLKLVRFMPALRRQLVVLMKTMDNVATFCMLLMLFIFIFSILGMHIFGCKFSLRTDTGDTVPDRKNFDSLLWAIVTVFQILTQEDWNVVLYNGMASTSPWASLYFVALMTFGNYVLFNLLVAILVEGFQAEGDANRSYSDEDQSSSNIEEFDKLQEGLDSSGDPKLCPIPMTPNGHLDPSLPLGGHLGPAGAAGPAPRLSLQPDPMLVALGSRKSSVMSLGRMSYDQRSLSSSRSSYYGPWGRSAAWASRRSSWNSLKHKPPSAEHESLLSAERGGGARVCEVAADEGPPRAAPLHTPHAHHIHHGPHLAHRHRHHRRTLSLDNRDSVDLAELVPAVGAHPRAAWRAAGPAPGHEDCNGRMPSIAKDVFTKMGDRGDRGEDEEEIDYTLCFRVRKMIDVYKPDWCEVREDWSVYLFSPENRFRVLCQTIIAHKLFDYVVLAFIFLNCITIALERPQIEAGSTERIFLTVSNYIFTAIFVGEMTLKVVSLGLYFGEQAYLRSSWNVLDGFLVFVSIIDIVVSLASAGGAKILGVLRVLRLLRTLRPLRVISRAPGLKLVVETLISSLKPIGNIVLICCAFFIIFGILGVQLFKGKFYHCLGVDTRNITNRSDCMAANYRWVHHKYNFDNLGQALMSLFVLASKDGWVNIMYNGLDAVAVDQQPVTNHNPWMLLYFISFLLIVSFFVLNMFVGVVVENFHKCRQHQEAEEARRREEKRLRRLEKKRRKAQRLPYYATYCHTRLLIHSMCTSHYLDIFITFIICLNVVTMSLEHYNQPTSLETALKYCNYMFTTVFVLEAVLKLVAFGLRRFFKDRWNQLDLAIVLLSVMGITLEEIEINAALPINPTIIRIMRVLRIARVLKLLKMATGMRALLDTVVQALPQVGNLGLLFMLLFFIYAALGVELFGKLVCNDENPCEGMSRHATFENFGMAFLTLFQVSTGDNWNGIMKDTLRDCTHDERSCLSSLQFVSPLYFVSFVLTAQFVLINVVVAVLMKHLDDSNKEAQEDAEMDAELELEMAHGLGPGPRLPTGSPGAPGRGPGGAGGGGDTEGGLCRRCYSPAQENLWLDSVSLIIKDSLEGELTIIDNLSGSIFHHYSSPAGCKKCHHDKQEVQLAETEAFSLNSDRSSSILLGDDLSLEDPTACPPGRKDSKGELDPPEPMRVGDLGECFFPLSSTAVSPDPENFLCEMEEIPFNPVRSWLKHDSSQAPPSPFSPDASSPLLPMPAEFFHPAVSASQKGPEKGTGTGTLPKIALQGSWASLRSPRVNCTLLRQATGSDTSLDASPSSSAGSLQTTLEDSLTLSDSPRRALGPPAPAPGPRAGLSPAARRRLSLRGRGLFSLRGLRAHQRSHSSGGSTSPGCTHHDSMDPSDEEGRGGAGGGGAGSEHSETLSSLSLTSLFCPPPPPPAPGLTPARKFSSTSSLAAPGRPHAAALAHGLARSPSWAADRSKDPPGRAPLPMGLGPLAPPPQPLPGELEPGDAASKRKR
IC50,Structure (SMILES),"current change, negative = inhibition"
–,CC(C)(C)Cc1nnc(NC(=O)COc2ccc(Cl)cc2Cl)o1,inactive
11 µM,O=C(COc1ccc(F)cc1Cl)Nc1nnc(-c2ccc(F)c(F)c2)o1,–
–,Cc1ccc(-c2nnc(NC(=O)COc3ccc(F)cc3Cl)o2)cc1C,inactive
0.275 µM,CC(C)(C)CCN1C[C@@H]2C(CNC(=O)c3cc(Cl)cc(Cl)c3)[C@@H]2C1 (some centres undefined),–
